4 compounds from article PMC11044231 (ACS Omega, 2024) can be followed below.

The test system of assay [1] is RAW 264.7 mouse macrophage cell line. Type of assay: cell-based. As to conditions: RAW264.7, 24 h, read-out: NO Production Inhibition (IC50). In outline:
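NO production inhibition is measured in RAW 264.7 macrophages, with dexamethasone as positive control and the value given as IC50.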

The nature of assay [2]: TAOC, total antioxidant capacity. As to conditions: read-out: TAOC EC50; concentration that results in an absorbance of 0.500. In outline:
(§1)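 Cell-free antioxidant assays, with Trolox and ascorbic acid as positive controls. Results are expressed as […] or as Trolox equivalents.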

The nature of assay [3]: ORAC, oxygen radical absorbance capacity. The following applies: trolox equivalent. In short, it runs like this:
as §1

Assay [4] is described as follows: HORAC, hydroxyl radical absorbance capacity. The following applies: trolox equivalent. In short, it runs like this:
as §1

For assay [5], the system named is MDA-MB-231S triple-negative breast cancer cell line. The assay can be described thus: MTT antiproliferative assay, MDA-MB-231S. Type of assay: cell-based. As to conditions: 48 h, read-out: IC50, antiproliferative effect. In short, it runs like this:
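Antiproliferative test on MDA-MB-231S cells with DMSO as negative (vehicle) control and doxorubicin as positive control. Activity is reported as IC50.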
In general terms: Tetrazolium dyes change colour on reduction, which living cells bring about.

On to `C[C@@H]1C[C@H]2[C@@H]3CCC4=CC(=O)C=C[C@]4(C)[C@@]3(F)[C@@H](O)C[C@]2(C)[C@@]1(O)C(=O)CO` [dexametasone, Dexamethasone], for which the IC50 (usually the concentration that gives 50% inhibition) in assay [1] came to 16.1 ± 1.02 µM.
Take `O=C1O[C@H]([C@@H](O)CO)C(O)=C1O` [ascorbic acid]: the EC50 (in general, the concentration at which the effect is half-maximal) in assay [2] came to 244 µM.
`Cc1c(C)c2c(c(C)c1O)CCC(C)(C(=O)O)O2` (stereo not drawn) [trolox]: in assay [3], the “ORAC (TE)” value is reported as 1 TE. Further, the “HORAC (TE)” value in assay [4] was determined as 1 TE. For the same compound, in assay [2], the EC50 was found to be 143 µM.
For the compound `COc1cccc2c1C(=O)c1c(O)c3c(c(O)c1C2=O)C[C@@](O)(C(=O)CO)C[C@@H]3O[C@H]1C[C@H](N)[C@H](O)[C@H](C)O1` [doxorubicin], the IC50 in assay [5] stood at 70 ± 10 nM.
